Experimental data from ChEMBL document CHEMBL1759867, “Evaluation of dihydropyrimidin-(2H)-one analogues and rhodanine derivatives as tyrosinase inhibitors” (Bioorg Med Chem Lett, 2011).
Activity calls are given as the source filed them. No cut-off for these calls is given here.

Tests used:
[1] = target: T1, Tyrosinase (Agaricus bisporus) (UniProt O42713); assay: Inhibition of diphenolase activity of mushroom tyrosinase at 50 mM preincubated with compound for 10 mins before addition of L-DOPA as substrate by spectrophotometric analysis
T1 sequence (whole entry): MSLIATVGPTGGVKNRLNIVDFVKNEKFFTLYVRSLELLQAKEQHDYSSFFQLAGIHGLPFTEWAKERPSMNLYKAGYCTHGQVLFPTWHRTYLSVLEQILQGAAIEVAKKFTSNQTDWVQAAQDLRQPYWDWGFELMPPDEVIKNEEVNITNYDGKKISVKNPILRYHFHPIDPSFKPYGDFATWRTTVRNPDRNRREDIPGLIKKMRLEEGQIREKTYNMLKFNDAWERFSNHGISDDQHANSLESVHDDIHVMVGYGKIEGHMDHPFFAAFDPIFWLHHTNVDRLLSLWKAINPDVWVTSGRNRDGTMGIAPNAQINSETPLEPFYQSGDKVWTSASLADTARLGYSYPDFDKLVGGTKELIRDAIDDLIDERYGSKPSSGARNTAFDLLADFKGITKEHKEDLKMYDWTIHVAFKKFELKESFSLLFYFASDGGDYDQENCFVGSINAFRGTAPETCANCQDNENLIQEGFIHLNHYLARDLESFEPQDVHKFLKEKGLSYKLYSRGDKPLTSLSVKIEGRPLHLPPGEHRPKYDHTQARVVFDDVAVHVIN
Method in brief: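 Mushroom tyrosinase diphenolase activity was measured on L-DOPA at 25 °C. Compounds were scored for activity at a single fixed concentration.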

Tyrosinase = target: T2, Tyrosinase (Agaricus bisporus, UniProt O42713); assay: Inhibition of diphenolase activity of mushroom tyrosinase preincubated with compound for 10 mins before addition of L-DOPA as substrate by spectrophotometric analysis
T2 sequence (O42713 whole entry): T1 sequence (whole entry)
Method in brief: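 Diphenolase activity of mushroom tyrosinase was measured with L-DOPA as substrate at 25 °C. IC50 was taken from logarithmic concentration–inhibition curves of at least eight points, as the mean of three experiments.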

COc1cc(C2NC(=O)NC(C)=C2C(C)=O)ccc1O (configuration not stated)
inhibition [1]: inactive

CCC1NC(=O)NC(C)=C1C(C)=O (configuration not stated)
inhibition [1]: inactive

CCC1NC(=S)NC(C)=C1C(C)=O (configuration not stated)
IC50 (Tyrosinase): 10.7 mM

COc1ccc(C2NC(=S)NC(C)=C2C(C)=O)cc1 (configuration not stated)
IC50 (Tyrosinase): 25.1 mM

COc1ccc(C2NC(=O)NC(C)=C2C(C)=O)cc1 (configuration not stated)
inhibition [1]: inactive

COc1cc(C2NC(=S)NC(C)=C2C(C)=O)ccc1O (configuration not stated)
IC50 (Tyrosinase): 20.1 mM

CC(=O)C1=C(C)NC(=O)NC1c1ccc(O)cc1 (configuration not stated)
inhibition [1]: inactive

CC(=O)C1=C(C)NC(=S)NC1c1ccccc1O (configuration not stated)
IC50 (Tyrosinase): 16.2 mM

O=C1NC(=S)S/C1=C\c1ccccc1O
IC50 (Tyrosinase): 9.55 mM

COc1cc(/C=C2\SC(=S)NC2=O)ccc1O
IC50 (Tyrosinase): 11.1 mM

CC(=O)C1=C(C)NC(=O)NC1c1ccccc1 (configuration not stated)
inhibition [1]: inactive

O=C1NC(=S)S/C1=C\c1ccc(OCCO)cc1
IC50 (Tyrosinase): 0.56 mM

O=C1NC(=S)S/C1=C\c1ccc(OCCO)c(OCCO)c1
IC50 (Tyrosinase): 5.69 mM

CC(=O)C1=C(C)NC(=S)NC1c1ccc(O)cc1 (configuration not stated)
IC50 (Tyrosinase): 12.3 mM

O=C1NC(=S)S/C1=C\c1ccc(O)cc1
IC50 (Tyrosinase): 10.1 mM

CC(=O)C1=C(C)NC(=O)NC1c1ccccc1O (configuration not stated)
inhibition [1]: inactive

CCO/N=C(\C)C1=C(C)NC(=O)NC1CC (configuration not stated)
inhibition [1]: inactive
